Results from ChEMBL document CHEMBL3739417, “Synthesis and biological evaluation of novel 4,5-disubstituted 2H-1,2,3-triazoles as cis-constrained analogues of combretastatin A-4” (2015).
Active and inactive are the calls of the source. The rule behind the calls is not given here.

Columns and labels:
[1] = Inhibition of colony formation in rat 9LSF cells after 24 hrs by crystal violet staining; assay type: functional; conditions: read-out: LD50 (the source's name)
How it was run: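 9LSF rat gliosarcoma cells exposed for 24 hours at 1 nM, 3 nM, 10 nM, 30 nM, 100 nM, 1 μM or 10 μM. Then trypsinized, counted, seeded in triplicate and incubated at 37°C until colonies exceeded 50 cells. Flasks with fewer than 50,000 cells got 50,000 lethally irradiated A549 feeder cells first. Colonies fixed, crystal violet-stained and counted. LD50 from four-parameter logistic fit, mean ± SEM of 3 independent experiments.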

[2] = Cell cycle arrest in rat 9LSF cells assessed as accumulation at G2/M phase at 50 nM after 24 hrs by propidium iodide based flow cytometry; assay type: functional
How it was run: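 9LSF rat gliosarcoma cells were exposed to 50 nM compound for 24 h alongside untreated controls. Cells were then trypsinized, counted, rinsed in PBS and fixed in ice-cold 70% EtOH/PBS at 10⁶ cells/mL, then held at 4°C. For analysis, 10⁶ cells were pelleted, rinsed three times in PBS and resuspended in 1 mL PBS with 1 µL PI (12.5 mg/mL stock in DMSO). The G2/M fraction was read by flow cytometry.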

## COc1ccc(-c2n[nH]nc2-c2cc(OC)c(OC)c(OC)c2)cc1O
[1]
  CC50: 7.5 nM
[2]
  Activity: Active
